Shown is part of a subset that was picked to be rich in hits.
IDH1 mut inh – IDH1 R132H (human) inhibition. 70,000 tested, 0.18% active. IDH1 R132H reductase, diaphorase/resazurin fluorescence, 60 min. AID 624101. O75874. inhibition, % at 10 µM; in the data active means inhibition above about 34%; inconclusive means no clear call, values can overlap the other calls; inactive means below about 11%;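 further: 0% = DMSO and 100% = no enzyme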
Target sequence (O75874 whole entry R132H): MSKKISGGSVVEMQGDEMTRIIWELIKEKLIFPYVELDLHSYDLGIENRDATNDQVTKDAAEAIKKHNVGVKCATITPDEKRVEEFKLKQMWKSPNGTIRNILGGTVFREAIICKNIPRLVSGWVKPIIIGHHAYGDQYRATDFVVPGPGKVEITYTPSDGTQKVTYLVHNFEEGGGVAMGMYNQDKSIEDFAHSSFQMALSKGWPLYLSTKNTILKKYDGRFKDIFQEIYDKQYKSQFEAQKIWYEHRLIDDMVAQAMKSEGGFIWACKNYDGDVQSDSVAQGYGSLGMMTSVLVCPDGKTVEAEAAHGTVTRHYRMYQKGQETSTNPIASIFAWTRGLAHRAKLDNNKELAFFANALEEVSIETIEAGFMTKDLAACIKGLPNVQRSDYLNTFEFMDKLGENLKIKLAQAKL
KDM4C inh – KDM4C (human) demethylase inhibition. inhibition, % at 12.5 µM. Q9H3R0. GST-KDM4C 2-372, H3K9me3 peptide, LANCE TR-FRET. AID 720574. 96,000 tested, 0.15% active;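 active means mean replicate inhibition above about 25%, with at least 55% of replicates also reaching it, limit read from the data, passing the limit was not always enough; inconclusive means only one of those two conditions met; inactive means neither condition met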
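Material: GST-tagged GASC-1 (JMJD2C) catalytic fragment, aa 2-372 / Quantity: enzyme final amount 10 nM / Medium: HEPES buffer, pH 7.5, plus ascorbate / Doses: one test concentration per compound / Incubation: 30 min reaction, 60 min detection, RT / Measured by: LANCE TR-FRET / Read-out: inhibition from TR-FRET ratio decrease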
T cruzi growth-1 – blocks T. cruzi growth in NIH3T3 culture. 77,000 tested, 5.9% active. T. cruzi beta-gal in NIH3T3, GalScreen luminescence, 90 h. AID 624255. inhibition, % at 8.34 µM;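 active means mean inhibition above about 93%, with at least 55% of replicates each passing it, limit read from the data, passing the limit was not always enough; inconclusive means only one of those two conditions holds; inactive means neither condition holds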
T cruzi growth-2 – blocks T. cruzi growth in NIH3T3 host cells; shares compounds with T cruzi growth-1; T. cruzi beta-gal in NIH3T3, GalScreen luminescence, 90 h; inhibition, % at 8.35 µM; 5,600 tested, 72% active; AID 651739;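 active means mean replicate inhibition above about 95% and at least 55% of replicates individually reaching it, limit read from the data; inconclusive means only one of the two criteria is met; inactive means neither criterion is met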
T cruzi growth-3 – Trypanosoma cruzi proliferation inhibition; shares compounds with T cruzi growth-1; T. cruzi beta-gal in NIH3T3, GalScreen luminescence, 90 h; inhibition, % at 2.09 µM; 5,600 tested, 21% active;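 active means mean inhibition above about 95%, with at least 55% of replicates also reaching it, limit read from the data; inconclusive means meets just one of the two conditions; inactive means meets neither condition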;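 further: plate controls were neutral control median for no effect and positive control median for full effect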
3T3 cytotox – cytotoxicity in mouse NIH/3T3 fibroblasts | shares compounds with T cruzi growth-1 | NIH/3T3 viability, CellTiter-Glo ATP luminescence, 90 h | cytotoxicity (signal decrease), % at 8.35 µM | 5,600 tested, 14% active;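 active means mean signal decrease across replicates above about 35% based on untreated-well scatter, with enough replicates individually passing, limit read from the data; inconclusive means no rule stated though some were filed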;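 further: 0% = median of neutral control wells and 100% = median of positive control wells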
3T3 cytotox 2 – cytotoxicity in mouse NIH/3T3 fibroblasts; shares compounds with T cruzi growth-1; NIH/3T3 viability, CellTiter-Glo ATP luminescence, 90 h; inhibition, % at 24.9 µM; 5,600 tested, 56% active;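 active means mean loss of cell viability signal at or above a set limit, and enough replicates individually reaching it; inconclusive means meets only the mean limit or only the replicate share; inactive means meets neither condition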;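 further: 0% = median of neutral control wells and 100% = median of positive control wells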
An asterisk follows results filed as active; ? = inconclusive; · = not tested or not shown.

SMILES	IDH1 mut inh	KDM4C inh	T cruzi growth-1	T cruzi growth-2	T cruzi growth-3	3T3 cytotox	3T3 cytotox 2
CO[C@H]1CN(C)C(=O)c2cc(NC(=O)c3nc4ccccc4s3)ccc2OC[C@H](C)N(Cc2ccncc2)C[C@@H]1C	?	1	100*	98*	67	13	42*
C[C@@H]1CN([C@@H](C)CO)S(=O)(=O)c2ccc(C#CC3CCCC3)cc2O[C@H]1CN(C)Cc1cncnc1	0	0	·	·	·	·	·
CC(C)NC(=O)N(C)C[C@H]1Oc2cc(C#Cc3ccccn3)ccc2S(=O)(=O)N([C@@H](C)CO)C[C@H]1C	21	14	48	·	·	·	·
CC(C)NC(=O)N(C)C[C@@H]1Oc2ncc(C#CC3(O)CCCC3)cc2C(=O)N([C@H](C)CO)C[C@@H]1C	-3	0	-3	·	·	·	·
C[C@H]1CCCCO[C@H](CN(C)C(=O)C2CCCCC2)[C@@H](C)CN([C@@H](C)CO)C(=O)c2cc(NC(=O)C3CCCCC3)ccc2O1	1	-2	8	·	·	·	·
C[C@@H]1CCCCO[C@@H](CN(C)Cc2ccc3c(c2)OCO3)[C@@H](C)CN([C@H](C)CO)C(=O)c2cc(N(C)C)ccc2O1	·	-2	-2	·	·	·	·
O=C(Cc1ccncc1)N1CC[C@@H]2[C@@H](CO)Nc3ccc(-c4cccc(F)c4)cc3[C@@H]21	·	1	·	·	·	·	·
C[C@H]1CN([C@@H](C)CO)C(=O)c2cc(NS(=O)(=O)c3ccc(F)cc3)ccc2O[C@@H]1CN(C)S(=O)(=O)c1cn(C)cn1	0	0	12	·	·	·	·
COc1ccc(S(=O)(=O)N(C)C[C@H]2OCc3cnnn3CCCC(=O)N([C@@H](C)CO)C[C@H]2C)cc1	·	0	?	7	24	2	4
C[C@@H]1CN([C@@H](C)CO)C(=O)c2cc(NC(=O)C3CCCCC3)ccc2O[C@@H]1CN(C)Cc1ccc(-c2ccccc2)cc1	1	1	?	104*	83	24	80*
CC(C)c1ccc(NC(=O)CSc2nnc(-c3ccccc3Cl)n2C)cc1	0	·	·	·	·	·	·
C[C@@H](O)C#Cc1ccc([C@@H]2[C@@H](CO)N3CCCCN(C(=O)c4cccc(F)c4)C[C@H]23)cc1	·	1	68	·	·	·	·
COc1ccc(NC(=O)N2CCCCN3[C@H](CO)[C@H](c4ccc(-c5ccccc5F)cc4)[C@H]3C2)cc1	·	-2	81	·	·	·	·
O=S(=O)(Cc1ccccc1)N1CCCCN2[C@H](CO)[C@H](c3ccc(-c4ccccc4)cc3)[C@@H]2C1	·	0	104*	108*	30	-4	84*
CC(C)C(=O)Nc1ccc2c(c1)C(=O)N(C)[C@H]1CC[C@H](CC(=O)NCc3cccc(F)c3)O[C@@H]1CO2	·	-1	12	·	·	·	·
O=C(C1CCCC1)N1CCCCN2[C@@H](CO)[C@H](c3ccc(C#CC4CC4)cc3)[C@@H]2C1	·	·	121*	110*	65	40*	82*
Cc1ccc(NC(=O)c2sc3ncn(CC(=O)Nc4cc(C(F)(F)F)ccc4Cl)c(=O)c3c2C)c(C)c1	1	·	·	·	·	·	·
CCCNC(=O)N(C)C[C@H]1Oc2cc(C#C[C@H](C)O)ccc2S(=O)(=O)N([C@@H](C)CO)C[C@@H]1C	·	1	7	·	·	·	·
C[C@@H]1CN([C@H](C)CO)S(=O)(=O)c2ccc(C3=CCCCC3)cc2O[C@H]1CN(C)C(=O)Cc1ccncc1	·	1	100*	103*	66	28	36*
CN1c2ccc(-c3ccc(F)cc3)cc2[C@@H]2[C@@H](CCN2C(=O)Cc2cccnc2)[C@H]1CO	·	1	115*	117*	103*	-9	3
O=c1c2ccccc2nc(CSc2nnc3c4ccccc4nc(-c4ccccc4)n23)n1-c1ccccc1F	0	·	·	·	·	·	·
CCC(=O)N(C)C[C@@H]1Oc2cc(C#CCN(C)C)ccc2S(=O)(=O)N([C@H](C)CO)C[C@@H]1C	0	1	94	·	·	·	·
C[C@@H]1CCCCO[C@H](CN(C)Cc2ccc(C(F)(F)F)cc2)[C@H](C)CN([C@@H](C)CO)C(=O)c2cc(NC(=O)Nc3cccc4ccccc34)ccc2O1	·	-1	?	103*	109*	?	17
COc1ccccc1NC(=O)N1CCCCN2[C@@H](CO)[C@@H](c3ccc(-c4cccc(C)c4)cc3)[C@@H]2C1	·	-1	69	·	·	·	·
N#C[C@H]1[C@H](c2ccccc2)[C@@H](CO)N1S(=O)(=O)c1cccc(F)c1	·	-1	45	·	·	·	·
SMILES	IDH1 mut inh	KDM4C inh	T cruzi growth-1	T cruzi growth-2	T cruzi growth-3	3T3 cytotox	3T3 cytotox 2
CC=Cc1ccc2n(c1=O)C[C@@H]1[C@@H](CO)[C@H](C(=O)NCCC)[C@H]2N1CC1CC1 (mixture of isomers)	·	0	102*	31	-45	14	-15
COc1cccc(C#Cc2ccc([C@H]3[C@@H](CO)N(C(=O)C4CC4)[C@H]3C#N)cc2)c1	0	-4	98*	103*	113*	6	18
CC(=O)Nc1ccc(Br)cc1C(=O)OCc1cccc([N+](=O)[O-])c1	1	·	·	·	·	·	·
C[C@H]1CCCCO[C@@H](CN(C)Cc2ccccc2)[C@@H](C)CN([C@@H](C)CO)C(=O)c2cc(NS(=O)(=O)c3ccc(Cl)cc3)ccc2O1	1	0	110*	100*	55	12	103*
C[C@H]1CCCCO[C@H](CN(C)C)[C@@H](C)CN([C@@H](C)CO)C(=O)c2cc(NS(C)(=O)=O)ccc2O1	2	2	-8	·	·	·	·
CCCC#Cc1ccc([C@@H]2[C@@H](C#N)N(S(C)(=O)=O)[C@H]2CO)cc1	·	-4	87	·	·	·	·
CCc1cnc(N2[C@H](C#N)[C@H](c3ccc(-c4cccc(F)c4)cc3)[C@H]2CO)s1	·	-3	105*	105*	93	10	26*
CN1C(=O)c2cc(NS(=O)(=O)c3cccc(F)c3)ccc2OC[C@@H]2O[C@H](CC(=O)NCCN3CCCCC3)CC[C@@H]21	·	3	97*	85	88	-30	-4
C[C@@H]1CCCCO[C@@H](CN(C)C(=O)CCCN(C)C)[C@@H](C)CN([C@H](C)CO)C(=O)c2cc(NC(=O)Cc3ccccc3)ccc2O1	3	1	3	·	·	·	·
